Source: ChEMBL document CHEMBL4196141, “Improved Antibacterial Activity of the Marine Peptide N6 against Intracellular Salmonella Typhimurium by Conjugating with the Cell-Penetrating Peptide Tat11 via a Cleavable Linker” (J Med Chem, 2018)
≈ marks a conversion by molar mass, not a printed value. Calls of active or inactive are those of the source. No cut-off for these calls is given here.

Legend:
Salmonella typhimurium [1] = assay: Antibacterial activity against Salmonella typhimurium ATCC 14028 infected in ICR mouse model of peritonitis assessed as reduction colony forming units in intracellular fluids at 1 umol/kg, ip dosed at 2 hrs post infection and measured after 10 hrs post dose; type: functional, Salmonella enterica subsp. enterica serovar Typhimurium
Outline: (§1)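 Six-week-old female ICR mice (six per group) received ip S. Typhimurium ATCC14028 (5 × 10^5 CFU, 0.5 mL). Peptide was given ip 2 h post-infection and mice were killed 10 h after treatment. Peritoneum was lavaged with 5 mL ice-cold PBS and total CFU counted. For intracellular CFU, pelleted cells were treated with 100 µg/mL gentamicin for 1 h at 37 °C, washed, lysed and plated. PBS served as negative control, ciprofloxacin as positive.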

Salmonella typhimurium [2] = assay: Antibacterial activity against Salmonella typhimurium ATCC 14028 infected in ICR mouse model of peritonitis assessed as reduction colony forming units in total peritoneal fluids at 1 umol/kg, ip dosed at 2 hrs post infection and measured after 10 hrs post dose; type: functional, Salmonella enterica subsp. enterica serovar Typhimurium; outline: as §1
Salmonella typhimurium [3] = assay: Bactericidal activity against 2 hrs-gentamicin pre-exposed Salmonella typhimurium ATCC 14028 assessed as reduction colony forming units at 50 uM incubated for 10 hrs relative to marine peptide N6; type: functional, Salmonella enterica subsp. enterica serovar Typhimurium; set-up: scale not given: the % may be the effect or the level left
Outline: (§2)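 Macrophage protection assay. RAW264.7 cells (5 × 10^4/well, 24 h) were infected with S. Typhimurium ATCC14028 at MOI 10 for 1 h in DMEM/10% FBS, exposed to 100 µg/mL gentamicin for 2 h at 37 °C, and PBS-washed. Peptides in DMEM/10% FBS were added for 10 h. Cells were lysed with 0.1% Triton X-100 and CFU plated; log10 CFU reduction versus untreated cells. Three replicates; two independent experiments; one-way ANOVA with Tukey.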

Salmonella typhimurium [4] = assay: Bactericidal activity against 2 hrs-gentamicin pre-exposed Salmonella typhimurium ATCC 14028 assessed as reduction colony forming units at 50 uM incubated for 10 hrs; type: functional, Salmonella enterica subsp. enterica serovar Typhimurium; outline: as §2
[5] = Cytotoxicity in mouse RAW264.7 assessed as cell survival at 100 uM incubated for 8 hrs by MTT assay; type: cell-based; details: RAW264.7 cells, read-out: Survival
Outline: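 RAW264.7 cells seeded at 2.5 × 10^4 cells/well, cultured 24 h, then exposed for 8 h to 2-fold dilutions from 100 to 0.625 µM. MTT at 5 mg/mL added for 4 h, formazan dissolved in DMSO, absorbance read at 570 nm. Untreated cells served as control. Samples run in triplicate.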

Salmonella typhimurium [6] = assay: Antibacterial activity against Salmonella typhimurium ATCC 14028 infected in ICR mouse model of peritonitis assessed as mouse survival at 1 umol/kg, ip dosed at 0.5 and 8 hrs post infection and measured daily for 7 days
Salmonella typhimurium [7] = assay: Antibacterial activity against Salmonella typhimurium ATCC 14028 incubated for 16 to 18 hrs at pH 7.2 by broth microdilution method; type: functional, Salmonella enterica subsp. enterica serovar Typhimurium; details: Salmonella enterica
Outline: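 Broth microdilution in MH broth. S. Typhimurium ATCC14028 was grown overnight at 37 °C to semi-log phase, pelleted, and diluted to OD600 0.01; final inoculum was 5 × 10^5 CFU/mL. Plates were incubated 16–18 h at 37 °C. MIC is the lowest peptide concentration with no visible growth. Data are in duplicate from at least two independent experiments.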

[8] = Induction of hemolysis in mouse RBC at 100 uM incubated for 1 hrs at 37 degC; type: cell-based, Erythrocyte; details: red blood cells (erythrocytes), read-out: Activity
Outline: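 Fresh mouse erythrocytes were washed three times in 0.9% NaCl, and an 8% suspension was incubated with peptide (2-fold dilutions, 100 to 0.3125 µM) for 1 h at 37 °C. Released hemoglobin was read at 540 nm. 1% Triton X-100 defined 100% lysis; polymyxin served as positive control and NaCl as negative.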

Salmonella typhimurium [9] = assay: Bactericidal activity against 2 hrs-gentamicin pre-exposed Salmonella typhimurium ATCC 14028 assessed as reduction colony forming units at 20 uM incubated for 10 hrs; type: functional, Salmonella enterica subsp. enterica serovar Typhimurium; outline: as §2
Salmonella typhimurium [10] = assay: Antibacterial activity against Salmonella typhimurium ATCC 14028 assessed as time duration for reduction in growth using cathepsin B pre-treated compound at 1 to 2 MIC incubated for 1 to 24 hrs by time kill assay; type: functional, Salmonella enterica subsp. enterica serovar Typhimurium
Outline: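 Time-kill of cathepsin B-pretreated peptide (1 h, 37 °C, pH 5 buffer). Mid-log S. Typhimurium at 10^5 CFU/mL was exposed to 1× and 2× MIC at 37 °C with shaking at 250 rpm. Samples were taken every 2 h, serially diluted and plate-counted. N6 and ciprofloxacin served as controls.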

Salmonella typhimurium [11] = assay: Antibacterial activity against Salmonella typhimurium ATCC 14028 infected in ICR mouse model of peritonitis assessed as mouse survival at 1.5 umol/kg, ip dosed at 0.5 and 8 hrs post infection and measured daily for 7 days
Salmonella typhimurium [12] = assay: Antibacterial activity against Salmonella typhimurium ATCC 14028 using 1 hr cathepsin B pre-treated compound followed by incubation for 16 to 18 hrs at pH 5 by broth microdilution method; type: functional, Salmonella enterica subsp. enterica serovar Typhimurium; details: Salmonella enterica
Outline: (§3)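 Cathepsin B (bovine spleen, 10 µg/mL) was added for 1 h at 37 °C, and the reaction was stopped with 9 volumes of MHB. MIC was then run by broth microdilution (5 × 10^5 CFU/mL, 16–18 h, 37 °C) in medium adjusted to pH 5.0.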

Salmonella typhimurium [13] = assay: Antibacterial activity against Salmonella typhimurium ATCC 14028 using 1 hr cathepsin B pre-treated compound at pH 5 incubated for 16 to 18 hrs at by broth microdilution method; type: functional, Salmonella enterica subsp. enterica serovar Typhimurium; details: Salmonella enterica; outline: as §3
Salmonella typhimurium [14] = assay: Antibacterial activity against Salmonella typhimurium ATCC 14028 infected in ICR mouse model of peritonitis assessed as reduction colony forming units in spleen at 1 to 2 umol/kg, ip dosed at 2 hrs post infection and measured after 10 hrs post dose relative to marine peptide N6; type: functional, Salmonella enterica subsp. enterica serovar Typhimurium; set-up: scale not given: the % may be the effect or the level left
Outline: (§4)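 Female ICR mice, six weeks old (six per group), were infected ip with S. Typhimurium ATCC14028 (5 × 10^5 CFU, 0.5 mL). Peptide was given ip at 1, 1.5 or 2 µmol/kg 2 h post-infection. Mice were killed 10 h after treatment, and kidneys and spleens were homogenized in sterile PBS for CFU counts of translocated bacteria. PBS-treated mice served as negative control, ciprofloxacin-treated mice as positive.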

Salmonella typhimurium [15] = assay: Bactericidal activity against 2 hrs-gentamicin pre-exposed Salmonella typhimurium ATCC 14028 assessed as reduction colony forming units at 10 uM measured within 9 hrs; type: functional, organism-based; details: Salmonella enterica subsp. enterica serovar Typhimurium
Outline: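 RAW264.7 cells in DMEM/10% FBS were infected with S. Typhimurium ATCC14028 at MOI 10 for 1 h, then given 100 µg/mL gentamicin for 2 h at 37 °C and washed. Cells were treated with 10 µM agent for 1, 3, 6, 9 and 12 h, lysed with 0.1% Triton X-100, and surviving intracellular bacteria were serially diluted and plated for CFU.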

Salmonella typhimurium [16] = assay: Bactericidal activity against 2 hrs-gentamicin pre-exposed Salmonella typhimurium ATCC 14028 assessed as reduction colony forming units at 20 uM incubated for 10 hrs relative to marine peptide N6; type: functional, Salmonella enterica subsp. enterica serovar Typhimurium; set-up: scale not given: the % may be the effect or the level left; outline: as §2
Salmonella typhimurium [17] = assay: Antibacterial activity against Salmonella typhimurium ATCC 14028 infected in ICR mouse model of peritonitis assessed as reduction colony forming units in kidney at 1 to 2 umol/kg, ip dosed at 2 hrs post infection and measured after 10 hrs post dose relative to marine peptide N6; type: functional, Salmonella enterica subsp. enterica serovar Typhimurium; set-up: scale not given: the % may be the effect or the level left; outline: as §4
[18] = Drug internalization in mouse RAW264.7 using FITC-labeled compound at 2 uM incubated for 2 hrs at 4 degC by flow cytometry; type: ADME, cell-based; details: raw264.7, 2 h
[19] = Drug internalization in mouse RAW264.7 using FITC-labeled compound at 2 uM pre-incubated for 1 hr with lipid rafts disruptor methyl-beta-cyclodextrin followed by compound addition and subsequent incubation for 2 hrs by flow cytometry; type: ADME, cell-based; details: raw264.7, 2 h
Outline: (§5)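 RAW264.7 cells were pretreated 1 h at 37 °C with 3 mM amiloride, 20 µM nocodazole, 6 µg/mL chlorpromazine or 5 mM MβCD. FITC-labeled peptide was then added for 2 h at 37 °C. Extracellular fluorescence was quenched with 0.4% Trypan blue and intracellular fluorescence read by flow cytometry against an untreated control.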

[20] = Drug internalization in mouse RAW264.7 using FITC-labeled compound at 2 uM pre-incubated for 1 hr with macropinocytosis inhibitor amiloride followed by compound addition and subsequent incubation for 2 hrs by flow cytometry; type: ADME, cell-based; details: raw264.7, 2 h; outline: as §5
[21] = Drug internalization in mouse RAW264.7 using FITC-labeled compound at 2 uM pre-incubated for 1 hr with tubulin polymerization inhibitor nocodazole followed by compound addition and subsequent incubation for 2 hrs by flow cytometry; type: ADME, cell-based; details: raw264.7, 2 h; outline: as §5
[22] = Drug localisation in cytosol of mouse RAW264.7 using FITC-labeled compound at 5 uM incubated for 2 hrs by confocal microscopy; type: ADME, cell-based
Outline: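 RAW264.7 cells were plated for 18 h at 37 °C, then given 5 µM FITC or FITC-labeled peptide for 2 h. Nuclei were stained with Hoechst 33342 and membranes with FM 4-64 (each 5 µg/mL) for 30 min at 37 °C. Cells were PBS-washed and imaged by confocal fluorescence microscopy.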

[23] = Drug internalization in mouse RAW264.7 using FITC-labeled compound at 2 uM pre-incubated for 1 hr with clathrin-mediated endocytosis inhibitor chlorpromazine followed by compound addition and subsequent incubation for 2 hrs by flow cytometry; type: ADME, cell-based; details: raw264.7, 2 h; outline: as §5

CC(C)[C@H](NC(=O)CCCCCN1C(=O)CC(SC[C@H](N)C(=O)N[C@@H](Cc2ccc(O)cc2)C(=O)NCC(=O)N[C@@H](CCCNC(=N)N)C(=O)N[C@@H](CCCCN)C(=O)N[C@@H](CCCCN)C(=O)N[C@@H](CCCNC(=N)N)C(=O)N[C@@H](CCCNC(=N)N)C(=O)N[C@@H](CCC(N)=O)C(=O)N[C@@H](CCCNC(=N)N)C(=O)N[C@@H](CCCNC(=N)N)C(=O)N[C@@H](CCCNC(=N)N)C(=O)O)C1=O)C(=O)N[C@@H](CCCNC(N)=O)C(=O)Nc1ccc(COC(=O)NCC(=O)N[C@@H](Cc2ccccc2)C(=O)N[C@@H](C)C(=O)N[C@@H](Cc2c[nH]c3ccccc23)C(=O)N[C@@H](CC(N)=O)C(=O)N[C@H](C(=O)N[C@H]2CSSC[C@@H](C(=O)N[C@@H](Cc3cnc[nH]3)C(=O)N[C@@H](CCCNC(=N)N)C(=O)N[C@@H](CCCNC(=N)N)C(=O)N[C@@H](C)C(=O)N[C@@H](CC(N)=O)C(N)=O)NC(=O)[C@H](C(C)C)NC(=O)[C@H](CCCNC(=N)N)NC(=O)[C@H](C(C)C)NC(=O)CNC(=O)[C@H](CC(N)=O)NC(=O)[C@H](CCCNC(=N)N)NC(=O)[C@H](Cc3ccc(O)cc3)NC(=O)[C@H](C(C)C)NC2=O)C(C)C)cc1 (some centres undefined)
Activity (Salmonella typhimurium [1]): 2.04 log10CFU
Activity (Salmonella typhimurium [2]): 3.46 log10CFU
Activity (Salmonella typhimurium [3]): 98.6%
Activity (Salmonella typhimurium [4]): 3.29 log10CFU
viability at 8 h, 100 µM [5]: 64.3%
Activity (Salmonella typhimurium [6]): 83.3%
MIC (Salmonella typhimurium [7]): 13.6 µM (≈ 64.4 µg/mL)
hemolysis at 1 h, 100 µM [8]: 4.6%
Activity (Salmonella typhimurium [9]): 2.54 log10CFU
Time (Salmonella typhimurium [10]): <=2 hr
Activity (Salmonella typhimurium [11]): 100%
MIC (Salmonella typhimurium [12]): 3.4 µM (≈ 16.1 µg/mL)
MIC (Salmonella typhimurium [13]): 1.7 µM (≈ 8.05 µg/mL)
Activity (Salmonella typhimurium [14]): 241%
Activity (Salmonella typhimurium [15]): Active
Activity (Salmonella typhimurium [16]): 98.9%
Activity (Salmonella typhimurium [17]): 241%

N=C(N)NCCC[C@H](NC(=O)[C@H](CCCNC(=N)N)NC(=O)[C@H](CCCNC(=N)N)NC(=O)[C@H](CCC(N)=O)NC(=O)[C@H](CCCNC(=N)N)NC(=O)[C@H](CCCNC(=N)N)NC(=O)[C@H](CCCCN)NC(=O)[C@H](CCCCN)NC(=O)[C@H](CCCNC(=N)N)NC(=O)CNC(=O)[C@@H](N)Cc1ccc(O)cc1)C(=O)O
MIC (Salmonella typhimurium [7]): > 82.1 µM
Drug uptake [18]: Not Active
Drug uptake [19]: Not Active
Drug uptake [20]: Not Active
Drug uptake [21]: Active
Drug uptake [22]: Active
Drug uptake [23]: Not Active
